Data reported in ChEMBL document CHEMBL1135785, “N-[(2-Sulfo)-9-fluorenylmethoxycarbonyl](3)-gentamicin C(1) is a long-acting prodrug derivative” (J Med Chem, 2002).

Key:
Albumin [1] = target: T1, Albumin (Homo sapiens, UniProt P02768); experiment: The compound was evaluated for pharmacokinetic parameters Serum albumin associating affinity
[2] = Half life after i.v. administration to rat; format: ADME, organism-based; details: in vivo, iv
In short: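 Rats (n = 4 per group) received 1 μmol/rat intravenously in 0.2 mL PBS, pH 7.4. Tail blood was sampled at several time points. Immunoreactive gentamicin was measured by fluorescence polarization immunoassay, with each point the mean of four rats. Circulating half-life was taken from the decline phase.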

Albumin [3] = target: T1, Albumin; experiment: Evaluated for inhibition of Serum albumin evoked PNPA hydrolysis in presence of 1.3 M of FMS; format: functional
In short: (§1)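 Human serum albumin (11.4 μM) in 0.05 M HEPES, pH 6.7, was preincubated for 10 min with or without increasing concentrations of each FMS-gentamicin conjugate. PNPA was then added to a final 1 mM. Absorbance at 410 nm was read 60 min later, and IC50 was calculated for inhibition of HSA-evoked PNPA hydrolysis.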

Albumin [4] = target: T1, Albumin; experiment: Evaluated for inhibition of Serum albumin evoked PNPA hydrolysis in presence of 0.7 M of FMS; format: functional; in short: as §1
Albumin [5] = target: T1, Albumin; experiment: The compound was evaluated for albumin associating affinity along with 2.1 M of FMS
In short: (§2)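 Albumin affinity was inferred from the PNPA esterase assay. HSA (11.4 μM, 0.05 M HEPES, pH 6.7) was preincubated 10 min with graded conjugate concentrations, then given 1 mM PNPA (final). A410 was read at 60 min. The resulting IC50 values were converted to Kd estimates.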

Albumin [6] = target: T1, Albumin; experiment: Evaluated for inhibition of Serum albumin evoked PNPA hydrolysis in presence of 2.1 M of FMS; format: functional; in short: as §1
[7] = Half life for hydrolysis of the compound; format: ADME
In short: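 Conjugate was incubated in 0.1 M NaHCO3, pH 8.5, at 37 °C. Aliquots were withdrawn over time and assayed with TNBS for the appearance of free amino groups to give the FMS hydrolysis half-life.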

Escherichia coli [8] = experiment: The compound was evaluated for its ability to inhibit replication of Escherichia coli; format: functional, organism-based
In short: (§3)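 Antibacterial potency was measured as inhibition of Escherichia coli replication, expressed as half-maximal inhibitory concentration and as percent of native gentamicin activity.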

Albumin [9] = target: T1, Albumin; experiment: The compound was evaluated for albumin associating affinity along with 3.0 M of FMS; in short: as §2
Escherichia coli [10] = experiment: Potency for its ability to inhibit replication of Escherichia coli; format: functional; in short: as §3
Albumin [11] = target: T1, Albumin; experiment: The compound was evaluated for albumin associating affinity 0.7 M of FMS; in short: as §2
[12] = The compound was evaluated for pharmacokinetic parameters HSA associating affinity; format: ADME; details: human
In short: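 Human serum albumin (11.4 μM) in 0.05 M HEPES, pH 6.7, preincubated 10 min with or without rising conjugate concentrations. p-Nitrophenyl acetate (PNPA) then added to 1 mM final. Absorbance read at 410 nm 60 min later. IC50 calculated for inhibition of HSA-evoked PNPA hydrolysis, then converted to Kd estimates. FMS-L-serine served as internal standard.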

Albumin [13] = target: T1, Albumin; experiment: The compound was evaluated for albumin associating affinity along with 1.3 M of FMS; in short: as §2
Albumin [14] = target: T1, Albumin; experiment: Evaluated for inhibition of Serum albumin evoked PNPA hydrolysis in presence of 3.0 M of FMS; format: functional; in short: as §1

T1 sequence (P02768 whole entry): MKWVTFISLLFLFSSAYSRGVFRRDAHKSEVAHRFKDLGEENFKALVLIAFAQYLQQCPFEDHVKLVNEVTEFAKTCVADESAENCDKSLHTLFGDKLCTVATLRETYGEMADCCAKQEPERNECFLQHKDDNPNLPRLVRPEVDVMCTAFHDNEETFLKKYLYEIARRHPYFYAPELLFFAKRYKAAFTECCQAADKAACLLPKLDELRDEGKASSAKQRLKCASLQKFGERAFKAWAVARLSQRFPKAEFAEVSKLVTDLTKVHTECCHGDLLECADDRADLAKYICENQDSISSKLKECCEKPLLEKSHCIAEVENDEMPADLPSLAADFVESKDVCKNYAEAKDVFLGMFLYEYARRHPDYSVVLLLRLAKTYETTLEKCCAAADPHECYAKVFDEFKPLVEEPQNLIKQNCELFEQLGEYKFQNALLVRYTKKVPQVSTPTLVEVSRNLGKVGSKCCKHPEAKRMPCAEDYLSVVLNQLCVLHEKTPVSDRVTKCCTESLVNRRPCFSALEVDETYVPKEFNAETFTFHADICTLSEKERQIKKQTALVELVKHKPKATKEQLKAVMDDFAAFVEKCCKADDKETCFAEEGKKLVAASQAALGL

Row | Kd (Albumin [1]) | half-life [2] | IC50 (Albumin [3]) | IC50 (Albumin [4]) | Kd (Albumin [5]) | IC50 (Albumin [6]) | half-life [7] | IC50 (Escherichia coli [8]) | Kd (Albumin [9]) | Kd (Albumin [11]) | Ka [12] | Kd (Albumin [13]) | IC50 (Albumin [14]) | SMILES | Potency (Escherichia coli [10])
1 | 20 µM | 1.3 h |  |  |  |  |  |  |  |  |  |  |  | CNC(C)[C@H]1CCC(N)[C@@H](O[C@@H]2C(N)C[C@@H](NC(=O)OCC3c4ccccc4-c4ccc(S(=O)(=O)O)cc43)C(O[C@H]3OC[C@](C)(O)C(NC)[C@@H]3O)[C@@H]2O)O1 (stereo partly specified) | 
2 |  | 3.8 h | 43 µM | 80 µM | 9.2 µM | 23 µM | 8 h | 24 µM | 7.6 µM | 32 µM | 131000 M⁻¹ | 17.2 µM | 19 µM | CNC(C)[C@H]1CCC(NC(=O)OCC2c3ccccc3-c3ccc(S(=O)(=O)O)cc32)[C@@H](O[C@@H]2C(NC(=O)OCC3c4ccccc4-c4ccc(S(=O)(=O)O)cc43)C[C@@H](NC(=O)OCC3c4ccccc4-c4ccc(S(=O)(=O)O)cc43)C(O[C@H]3OC[C@](C)(O)C(NC)[C@@H]3O)[C@@H]2O)O1 (stereo partly specified) | <1%
3 | 9.2 µM |  |  |  |  |  |  |  |  |  |  |  |  | CNC(C)[C@H]1CCC(N)[C@@H](O[C@@H]2C(NC(=O)OCC3c4ccccc4-c4ccc(S(=O)(=O)O)cc43)C[C@@H](NC(=O)OCC3c4ccccc4-c4ccc(S(=O)(=O)O)cc43)C(O[C@H]3OC[C@](C)(O)C(NC)[C@@H]3O)[C@@H]2O)O1 (stereo partly specified) | 
